Assay results as given in the array DNA melting data of Ke et al. (doi:10.1101/2024.01.08.574731).

What was measured:
[1] = folding enthalpy; higher = less favourable; fluorescence melt of hairpins on a sequencing array, two-state fit; conditions: sodium 0.088 M
Summary of the method: (§1)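 To match UV melts, fitted temperatures were raised by 9.35 °C. These fits were bootstrapped two-state models that gave melting temperature and folding enthalpy, combined by inverse variance over four replicates. The input was normalised Cy3 fluorescence of library hairpins with annealed Cy3 and quencher oligos on a sequenced MiSeq flow cell, imaged in 50 mM Na-HEPES pH 8.0, 25 mM NaCl in 2.5 °C steps up to 60 °C.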

[2] = melting temperature; fluorescence melt of hairpins on a sequencing array, two-state fit, raised by 9.35 °C to match UV melts; conditions: sodium 0.088 M
Summary of the method: as §1

Row | Sequence | folding enthalpy [1] | Tm [2]
1 | GCATAGCGAAAGCGGTGC (((..((....))..))) | -136 kJ/mol | 63.6 °C
2 | GCATAGCGAAAGCTACGC ((.((((....)))).)) | -84.9 kJ/mol | 52.9 °C
3 | GCATAGGCGAAAGCCTGC (((..(((....)))))) | -56.4 kJ/mol | 49 °C
4 | GCATATACGAAAGTATGC (((..(((....)))))) | -93.3 kJ/mol | 41.5 °C
5 | GCATATGGAAACATGTGC (((.(((....))).))) | -153 kJ/mol | 49 °C
6 | GCATCACGAAAGTGTTGC (((.(((....))).))) | -184 kJ/mol | 55 °C
7 | GCATCAGAAATGATGC ((((((....)))))) | -162 kJ/mol | 57.9 °C
8 | GCATCCACGAAAGTGTGC (((..(((....)))))) | -59.7 kJ/mol | 37.6 °C
9 | GCATCCGAAAGGAACTGC ((((((....)))..))) | -71.7 kJ/mol | 33.5 °C
10 | GCATCCGAAAGGAATGC ((((((....))).))) | -135 kJ/mol | 55.4 °C
11 | GCATCCGAAAGGATTGC ((((((....))).))) | -69.4 kJ/mol | 53.8 °C
12 | GCATCCGAAAGGATTTGC ((((((....)))..))) | -77.2 kJ/mol | 43.9 °C
13 | GCATCCGGAAACAGATGC (((((.(....).))))) | -154 kJ/mol | 45 °C
14 | GCATCCGGAAACGAATGC ((((.((....)).)))) | -185 kJ/mol | 45.5 °C
15 | GCATCGCGAAAGCAATGC ((((.((....)).)))) | -103 kJ/mol | 60.2 °C
16 | GCATCGCGAAAGCAGTGC (((..((....))..))) | -75.5 kJ/mol | 52.3 °C
17 | GCATCGCGAAAGCGCTGC (((.(((....))).))) | -176 kJ/mol | 56 °C
18 | GCATCGCGAAAGCGTAGC ((..(((....)))..)) | -71.8 kJ/mol | 48.5 °C
19 | GCATCGCGAAAGCTAAGC ((.(.((....)).).)) | -28 kJ/mol | 30.7 °C
20 | GCATCGCGAAAGCTGTGC (((..((....))..))) | -88.2 kJ/mol | 45.8 °C
21 | GCATCGGAAACGATGC ((((((....)))))) | -150 kJ/mol | 68.6 °C
22 | GCATCTCGAAAGAGCTGC (((.(((....))).))) | -129 kJ/mol | 48.2 °C
23 | GCATCTCGAAAGAGTTGC (((.(((....))).))) | -142 kJ/mol | 50.6 °C

Row | Sequence | folding enthalpy [1] | Tm [2]
24 | GCATCTTCGAAAGAATGC (((..(((....)))))) | -97.1 kJ/mol | 33.4 °C
25 | GCATGACGAAAGTCTTGC (((.(((....))).))) | -160 kJ/mol | 57.5 °C
26 | GCATGAGGAAACTCATGC (((((((....))))))) | -169 kJ/mol | 65.3 °C
27 | GCATGCCGAAAGGCTTGC (((.(((....))).))) | -113 kJ/mol | 66.2 °C
28 | GCATGCGAAAGCAAGTGC ((((((....)))..))) | -74.4 kJ/mol | 46.8 °C
29 | GCATGCGAAAGCAATGC ((((((....))).))) | -130 kJ/mol | 64.2 °C
30 | GCATGCGAAAGCACCTGC ((((((....)))..))) | -45.6 kJ/mol | 33 °C
31 | GCATGCGAAAGCAGCTGC ((((((....)))..))) | -75.1 kJ/mol | 54 °C
32 | GCATGCGAAAGCATGTGC ((((((....)))..))) | -64.9 kJ/mol | 64 °C
33 | GCATGCGGAAACGCGTGC (((.(((....))).))) | -189 kJ/mol | 67.6 °C
34 | GCATGGCGAAAGCAAAGC ((.(.((....)).).)) | -45.6 kJ/mol | 31.8 °C
35 | GCATGGCGAAAGCAACGC ((.(.((....)).).)) | -45.2 kJ/mol | 30.7 °C
36 | GCATGGCGAAAGCACTGC (((..((....))..))) | -86 kJ/mol | 46.3 °C
37 | GCATGGCGAAAGCGCTGC (((..((....))..))) | -78 kJ/mol | 51.6 °C
38 | GCATGGCGAAAGCTATGC ((((.((....)).)))) | -158 kJ/mol | 66.6 °C
39 | GCATGGGGAAACTCATGC (((((.(....).))))) | -169 kJ/mol | 51.9 °C
40 | GCATGTCCGAAAGGATGC (((..(((....)))))) | -68.6 kJ/mol | 40.2 °C
41 | GCATGTCGAAAGACTTGC (((.(((....))).))) | -183 kJ/mol | 54.6 °C
42 | GCATGTGAAAACATGC ((((((....)))))) | -160 kJ/mol | 64 °C
43 | GCATGTGGAAACATATGC ((((.((....)).)))) | -129 kJ/mol | 49.5 °C
44 | GCATTAGGAAACCAATGC (((((.(....).))))) | -124 kJ/mol | 39.6 °C
45 | GCATTAGGAAACTGATGC ((((.((....)).)))) | -153 kJ/mol | 45.4 °C
46 | GCATTCGAAAGAATGTGC ((((((....)))..))) | -154 kJ/mol | 50.6 °C

Row | Sequence | folding enthalpy [1] | Tm [2]
47 | GCATTGCGAAAGCACAGC ((..(((....)))..)) | -63.5 kJ/mol | 35.4 °C
48 | GCATTGCGAAAGCACGGC ((..(((....)))..)) | -69.6 kJ/mol | 40 °C
49 | GCATTGCGAAAGCACTGC (((.(((....))).))) | -189 kJ/mol | 52.2 °C
50 | GCATTGCGAAAGCCAGGC ((.(.((....)).).)) | -73.8 kJ/mol | 38.5 °C
51 | GCATTGCGAAAGCCCTGC (((..((....))..))) | -61.1 kJ/mol | 34.5 °C
52 | GCATTGCGAAAGCCGTGC (((..((....))..))) | -91.9 kJ/mol | 41.2 °C
53 | GCATTGCGAAAGCGATGC ((((.((....)).)))) | -159 kJ/mol | 67.5 °C
54 | GCATTGGGAAACCAATGC (((((((....))))))) | -188 kJ/mol | 65.8 °C
55 | GCATTGGGAAACTGATGC ((((..(....)..)))) | -125 kJ/mol | 38.8 °C
56 | GCATTTCGAAAGAATGC (((.(((....)))))) | -128 kJ/mol | 45.5 °C
57 | GCATTTGCGAAAGCATGC (((..(((....)))))) | -74.9 kJ/mol | 44.9 °C
58 | GCCAAAGCGAAAGCTGGC (((..(((....)))))) | -109 kJ/mol | 59.7 °C
59 | GCCAAAGGAAACTTCGGC (((.(((....))).))) | -100 kJ/mol | 39.6 °C
60 | GCCAACCGAAAGGTAGGC (((.(((....))).))) | -164 kJ/mol | 60.4 °C
61 | GCCAACGAAAGTTCAGGC ((((((....)))..))) | -118 kJ/mol | 40.7 °C
62 | GCCAACGAAAGTTCGGC ((((((....))).))) | -110 kJ/mol | 51.2 °C
63 | GCCAACGAAAGTTTGGGC ((((((....)))..))) | -112 kJ/mol | 46 °C
64 | GCCAAGCGAAAGCATGGC ((((.((....)).)))) | -146 kJ/mol | 67 °C
65 | GCCAAGCGAAAGCCAGGC (((..((....))..))) | -92.9 kJ/mol | 54.5 °C
66 | GCCAAGCGAAAGCTAGGC (((.(((....))).))) | -168 kJ/mol | 60.4 °C
67 | GCCAAGGAAACTTGGC ((((((....)))))) | -160 kJ/mol | 62.9 °C
68 | GCCAATCGAAAGATAGGC (((.(((....))).))) | -149 kJ/mol | 52.1 °C
